In one experiment the test system is S. pneumoniae. Put plainly: Broth microdilution MIC, S. pneumoniae. Type of experiment: cell-based. The settings on record: Streptococcus pneumoniae, 24 h, read-out: MIC, Bacteria, S. pneumoniae. The essentials: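 S. pneumoniae clinical isolate, from paediatric community-acquired pneumonia. CLSI M7-A7 broth microdilution in Mueller Hinton broth with 2.5% lysed sheep blood, inoculum about 2 × 10^8 CFU/mL. Serial test-compound dilutions, 37°C for 24 h. MIC was the lowest concentration suppressing visible growth.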
A general note: Dilution methods test growth across graded concentrations, often in twofold steps.

Another experiment has as its system MetRS2. The settings on record: cited from earlier work.

Converted amounts (≈) assume the structure as drawn.

The MIC is the smallest concentration in the dilution series that meets the test's criterion for growth inhibition. For `CC1(C)S[C@@H]2[C@H](NC(=O)[C@H](N)c3ccccc3)C(=O)N2[C@H]1C(=O)O` [Ampicillin, reference compound], in the experiment with S. pneumoniae, the MIC was found to be 0.0625 µg/mL (≈ 0.179 µM).
For the compound `C=C(F)c1sc(CNCCCNc2cc(O)c3ccccc3n2)c(C)c1Br` [REP8839], the “Activity towards MetRS2” value in the experiment with MetRS2 is given as “no activity”.

The record behind these values is PMC3747510 (Scientific Reports, 2013).
